# Test results: ChEMBL document CHEMBL4513216, “Probing the Open Global Health Chemical Diversity Library for Multistage-Active Starting Points for Next-Generation Antimalarials” (ACS Infect Dis, 2020)
# Assay: Toxicity liver stage against HepG2, at 10uM
# Assay type: cell-based
# Parameters: test concentration 10 uM, cell line HepG2-A16-CD81EGFP
# Settings: human, HepG2-A16-CD81EGFP cells; read-out: INHIBITION
# Outline: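 Uninfected HepG2-A16-CD81EGFP cells, 3 × 10^3 per well, 1536-well, plated on prespotted compound at 10 μM final, parasite-free screening media added to match infected plates; puromycin 10 μM positive, DMSO 0.5% negative; run in parallel with 48 h PbLuc assay at 37 °C, 5% CO2; viability by CellTiter-Glo luminescence, normalized to controls.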
row,SMILES,cytotoxicity at 10 µM [%]
1,CCC1(C)Cc2ccccc2-c2nc(NCCCO)nc(O)c21 (configuration not stated),5.42
2,Cc1noc([C@@H]2C[C@H](NS(=O)(=O)Cc3ccccc3)CN2C)n1,4.5
3,Fc1ccc2nc([C@H]3CCNC3)[nH]c2c1,9.21
4,CC(C)n1nnc2c(sc3nc(N4CCOCC4)c4c(c32)CCC4)c1=O,3.26
5,Cc1nn(C2CCS(=O)(=O)C2)c(O)c1Cc1cccc(Cl)c1 (configuration not stated),-46.9
6,CC(C)CNC(=O)c1cccc(Oc2ccc3nncn3n2)c1,-1.95
7,CC(C)Cn1cc(C(=O)NC2CCS(=O)(=O)C2)c2ccccc2c1=O (configuration not stated),0.724
8,Cc1ccc(S(=O)(=O)N(C)c2ccsc2C(=O)NCC(C)C)cc1,10.6
9,CN(C)C(=O)c1nnn(-c2ccc(Br)cc2)n1,7.5
10,CO[C@@H]1CCN(c2ncc(F)cn2)[C@H]1Cc1cnn(C)c1,-2.63
11,Cc1nc(-c2ccccc2)cc2nn(CC(N)=O)c(=O)n12,0.301
12,O=C(Cc1ccc2c(c1)OCC2)Nc1nc(C(F)(F)F)n[nH]1,2.98
13,COC(=O)c1sc2nc3c(c(C(F)(F)F)c2c1N)CN(C(C)=O)CC3,-8.18
14,NC(=O)C1CCN(C(=O)c2cc(-n3cnnn3)ccc2Cl)CC1,12.4
15,O=C(c1cc(-n2cnnn2)ccc1Cl)N1CCC2(CC1)OCCO2,-1.66
16,CN(C)c1nc2n(c(=O)n1)CCN2C(=O)Nc1ccc(Cl)c(Cl)c1,9.76
17,CCS(=O)(=O)Nc1ccc2oc(C)c(C(C)=O)c2c1,7.13
18,OC1(CN2CCC(Cc3ncccn3)CC2)CCOCC1,16.6
19,Cc1ccnc(C2CN(c3ccnc(C)n3)C2)n1,-2.4
20,CCn1cc(S(=O)(=O)N2CCCC3(CC=CNC3=O)C2)cn1 (configuration not stated),-2.92
21,O=C(c1cc2c(s1)CCC2)N1CCC(c2cnccn2)CC1,-2.34

row,SMILES,cytotoxicity at 10 µM [%]
1,Cc1nc(C2CCCCN2C(=O)c2ccccc2)ncc1C(=O)N(C)C (configuration not stated),1.9
2,Nc1cc(N2CCCC2c2cnccn2)ncn1 (configuration not stated),0.153
3,OCc1cn(Cc2cccc(F)c2)nn1,8.95
4,COc1cccc(C(C)N2CCN(S(C)(=O)=O)CC2)c1 (configuration not stated),-8.42
5,CCc1noc(CNc2ccc(CC(=O)N3CCSCC3)cc2)n1,3.73
6,CC(Nc1ccc(C(F)(F)F)cc1C#N)c1cccc(S(N)(=O)=O)c1 (configuration not stated),-3.09
7,O=C(c1cc(C2CC2)nc2onc(-c3ccccc3)c12)N1CC[C@H](O)C1,-40.4
8,Cc1nc2c(C#N)cnn2c(C)c1CCC(=O)N(C)C1CC1,-47.2
9,COCc1noc(Cc2c(C)nn(C)c2C)n1,7
10,CC(NC(=O)CN1CCCC1=O)c1ccc(Cl)s1 (configuration not stated),-6.45
11,Cc1ccc(NC(=O)N2CCOC(C)C2)cc1Cl (configuration not stated),-6.78
12,O=C(CC1CC1)N1CCCn2nnc(CNc3ncccn3)c2C1,-0.802
13,CCc1ncnc2c1CCN(S(=O)(=O)c1ccccc1)CC2,-96.8
14,CC(=O)c1cnc(N(C)Cc2cc(C)cc(C)n2)nc1C,8.81
15,Cc1cnc(C)c(-c2cc(O)c3c(c2)CN(c2nccs2)CCO3)n1,1.08
16,COc1cc2c(cc1-c1nc3c(cnn3C)[nH]1)OCO2,-8.9
17,CCc1nnc(CN(C)Cc2cccc(C(=O)Nc3cnn(C)c3)c2)o1,-5.54
18,Nc1cc(-c2cccc3c2CCNC3)ncn1,-8.27
19,O=C(c1ccco1)N1CCN(Cc2nc(C3CC3)no2)CC1,5.21
20,Cc1nn(C)c2nc(N3CCCCC3c3nccs3)sc12 (configuration not stated),10.2
21,COc1ccc(-c2nc3c([nH]2)CCNC3)c(OC)c1OC,0.786

row,SMILES,cytotoxicity at 10 µM [%]
1,c1ccc(CN2CCC(CNc3ncnc4c3CCNCC4)CC2)cc1,-4.84
2,CN1CC(c2ccccc2)CC12CCN(C(=O)c1ccc(Cl)cn1)CC2 (configuration not stated),3.62
3,C=C(C)COc1cccc(CNCc2nc3ccccc3c(=O)[nH]2)c1,-40.9
4,CCC(C(=O)NCc1ccncc1)N(c1cccc(Cl)c1)S(C)(=O)=O (configuration not stated),-4.31
5,Cc1noc(-c2ccc(N(C)Cc3cccnc3)nc2)n1,-1.24
6,CC(C)(CO)NC(=O)C1CCC(=O)N(Cc2ccc(Cl)cc2)C1 (configuration not stated),-6.14
7,C[C@@H]1CN(C(=O)c2cnc(C3CC3)nc2)CC[C@@]1(O)C1CCOCC1,-13.9
8,CN(Cc1ccc(F)cc1)CC1(O)CCCN(CC(C)(C)C)C1=O (configuration not stated),-9.35
9,CCc1ccccc1CN1CC[C@@H](NC(=O)c2cccnc2)[C@H](O)C1,-9.67
10,CN(C)C(=O)CCC(=O)NCc1cccnc1-n1cnc2ccccc21,-3.97
11,CN(C)Cc1nnc(C2CCN(C(=O)CCc3cccs3)CC2)n1C,-15.9
12,COCCN1CCN(C(C)c2nc(C3CC3)no2)CC1 (configuration not stated),-8.36
13,COc1ccc(CC(=O)N2CCCC(c3cc(C)[nH]n3)C2)cc1 (configuration not stated),-7.69
14,CCC(O)CN1CCN(C(=O)Cc2ccc(C)nc2)CC1 (configuration not stated),-9.24
15,Cc1nc(C2CCCN(C(=O)CCCn3ccnc3C)C2)no1 (configuration not stated),-13.4
16,Cc1noc(Cl)c1CCC(=O)N1CCN(c2ncccn2)CC1,-2.01
17,Cc1nc(C2CCCN2Cc2nnc(C3CC3)o2)no1 (configuration not stated),-5.97
18,COc1ccc(-c2noc(CN3CCOCC3C)n2)cc1OC (configuration not stated),-7.3
19,CC(C)N(Cc1nc2c(cnn2C)c(=O)[nH]1)c1ccccc1,-12.6
20,CS(=O)(=O)c1ccc(CNC(=O)N2CCC(C(N)=O)C2)cc1 (configuration not stated),-8.03
21,CCn1nnc2cc(C(=O)N3CCCC3Cn3cc(C)cn3)ccc21 (configuration not stated),-9.8

row,SMILES,cytotoxicity at 10 µM [%]
1,Cn1cc(C(=O)NC2CCN(C(=O)NCC3CCSCC3)CC2)cn1,4.02
2,COc1ccc(CNC(=O)NC(C)Cn2cccn2)cc1O (configuration not stated),-3.1
3,CC(O)CN(CC(=O)NC(=O)NC1CC1)c1ccccc1 (configuration not stated),-2.14
4,CCc1nc(CN2CCCN(C(=O)c3c(C)noc3C)CC2)cs1,1.74
5,Clc1cccnc1OC1CCNCC1,-10.9
6,Cc1c(C)n(CC(O)CN2CCN(CCO)CC2)c2c(Cl)cccc12 (configuration not stated),-12.9
7,CN1C(=O)CCC12CCC(NC(=O)NCc1cccnc1)CC2 (configuration not stated),-99.8
8,Cc1c(Br)cccc1C(=O)NCCC1CCCNC1 (configuration not stated),-11.7
9,Cn1ccnc1CN1CCC2(CC1)CC(NC(=O)c1ccccn1)CO2 (configuration not stated),-2.05
10,Cc1ccc(CN2CCOC3(CCCN(C(=O)c4ccco4)C3)C2)s1 (configuration not stated),-10.3
11,Fc1cccc(CN2C[C@@H]3CN(c4ncccn4)C[C@@H]3C2)c1,6.81
12,COc1ccc(CN2C[C@H]3C[C@H](CN(C)C)O[C@H]3C2)cc1,-7.4
13,Cc1occc1C(=O)N1CCC2(CCN(C(=O)c3cccnc3)C2)CC1,-88.1
14,CN(Cc1cccnc1)Cc1cncc2c1CCN(Cc1ccoc1)C2,-100
15,O=C(C1CCCO1)N1C[C@@H]2CCN(c3cnccn3)C[C@@H]2C1 (some centres not stated),-0.832
16,Cc1noc(C)c1C(=O)N1CCOC2(COCCN(C(C)C)C2)C1 (configuration not stated),2.71
17,CN1CCO[C@@H]2CN(S(=O)(=O)c3cccs3)CC[C@@H]2C1,11.7
18,CO[C@H]1CCN(Cc2c(C)noc2C)[C@@H]2CN(Cc3cccnc3)C[C@H]12,5.55
19,Cc1n[nH]cc1CNCc1ccnc(OCC(F)(F)F)c1,5.33
